Test results reported in ChEMBL document CHEMBL2311306, “The precise chemical-physical nature of the pharmacore in FK506 binding protein inhibition: ElteX, a New class of nanomolar FKBP12 ligands” (J Med Chem, 2013).

Key:
[1] = target: Peptidyl-prolyl cis-trans isomerase FKBP1A (Homo sapiens) (UniProt P62942); assay: Binding affinity to FKBP12 PPI domain (unknown origin) in water bulk solution by fluorescence spectrophotometric analysis relative to FK506
[2] = target: Peptidyl-prolyl cis-trans isomerase FKBP1A (Homo sapiens) (UniProt P62942); assay: Apparent binding affinity to FKBP12 PPI domain (unknown origin) in PBS at pH 7 by fluorescence spectrophotometric analysis relative to FK506
Method in brief: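 FKBP12, final 1 µM, diluted from a PBS stock (pH 7.4, 0.15 M NaCl) into phosphate buffer at 15 °C. Ligand 1–200 nM, final DMSO <0.3% v/v. Intrinsic Trp fluorescence quenching: excitation 280 nm, emission 325 nm, ligand-only spectra subtracted. Apparent Kd fitted from intensity versus ligand concentration, expressed as ratio to FK506 under identical conditions. At least 2 replicates, 3–4 at low concentrations.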

Chain of Peptidyl-prolyl cis-trans isomerase FKBP1A (Homo sapiens) (P62942 whole entry, the tested form may be a part): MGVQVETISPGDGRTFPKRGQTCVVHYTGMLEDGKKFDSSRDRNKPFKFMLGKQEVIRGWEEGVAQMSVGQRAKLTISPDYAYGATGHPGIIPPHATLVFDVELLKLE

Structure (SMILES)	Ratio [1]	Kd(app) [2]
CCC[C@@H](CCc1ccccc1)OC(=O)[C@@H]1CCCCN1C(=O)C(=O)c1ccccc1	1.1	
CCCC(CCc1ccccc1)NC(=O)[C@@H]1CCCCN1C(=O)C(=O)c1ccccc1 (mixture of isomers)	5	
O=C(C(=O)N1CCCC[C@H]1C(=O)NCCCc1ccccc1)c1ccccc1		0.5
CCC(C)(C)C(=O)C(=O)N1CCCC[C@H]1C(=O)O[C@@H](CCc1ccccc1)c1ccccc1	750	
CCC(C)(C)C(=O)C(=O)N1CCCC[C@H]1C(=O)O[C@H](CCc1ccccc1)c1ccccc1	25	
CCC[C@H](CCc1ccccc1)OC(=O)[C@@H]1CCCCN1C(=O)C(=O)c1ccccc1	1.6	

Next, values leading:

Ratio [1]	Kd(app) [2]	Structure (SMILES)
1		C=CC[C@@H]1/C=C(\C)C[C@H](C)C[C@H](OC)[C@H]2O[C@@](O)(C(=O)C(=O)N3CCCC[C@H]3C(=O)O[C@H](/C(C)=C/[C@@H]3CC[C@@H](O)[C@H](OC)C3)[C@H](C)[C@@H](O)CC1=O)[C@H](C)C[C@@H]2OC
0.5		CO[C@H]1C[C@@H]2CC[C@@H](C)[C@@](O)(O2)C(=O)C(=O)N2CCCC[C@H]2C(=O)O[C@H]([C@H](C)C[C@@H]2CC[C@@H](O)[C@H](OC)C2)CC(=O)[C@H](C)/C=C(\C)[C@@H](O)[C@@H](OC)C(=O)[C@H](C)C[C@H](C)/C=C/C=C/C=C/1C
1.2		COc1cc(OC)c(C(=O)C(=O)N2CCCC[C@H]2C(=O)OC(CCCc2ccccc2)CCCc2ccncc2)c(OC)c1 (some centres undefined)
